Measurements published in ChEMBL document CHEMBL5247575 (J Med Chem, 2018).
Values after ≈ are worked out from the molar mass of the structure shown.

These molecules were tested on Klebsiella pneumoniae (assay: Synergistic antibacterial activity against Klebsiella pneumoniae 1108/1989 producing KPC-3 assessed as cefepime MIC at 4 ug/ml by broth microdilution method). Settings: dose 4 µg/ml.
Assay type: functional
Summary of the method: (§1)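 Broth microdilution per CLSI guidelines, using custom frozen panels. […] Each partner drug was also tested alone. MICs were run in triplicate and the modal value is reported.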

SMILES | MIC
O=C(NNC(=O)[C@@H]1CC[C@@H]2CN1C(=O)N2OS(=O)(=O)O)[C@@H]1CCCNC1 [ZIDEBACTAM] | ≤ 0.12 µg/mL

The molecules below were run on Acinetobacter baumannii (assay: Synergistic antibacterial activity against ADC deleted Acinetobacter baumannii assessed as cefepime MIC at 4 ug/ml by broth microdilution method). Settings: dose 4 µg/ml.
Assay type: functional

SMILES | MIC
O=C(NNC(=O)[C@@H]1CC[C@@H]2CN1C(=O)N2OS(=O)(=O)O)[C@@H]1CCCNC1 [ZIDEBACTAM] | 0.25 µg/mL

The molecules below were run on Klebsiella pneumoniae (assay: Synergistic antibacterial activity against Klebsiella pneumoniae 729/1679 producing KPC-3 assessed as cefepime MIC at 4 ug/ml by broth microdilution method). Settings: dose 4 µg/ml.
Assay type: functional
Summary of the method: as §1

SMILES | MIC
O=C(NNC(=O)[C@@H]1CC[C@@H]2CN1C(=O)N2OS(=O)(=O)O)[C@@H]1CCCNC1 [ZIDEBACTAM] | ≤ 0.12 µg/mL

What follows are molecules tested on Acinetobacter baumannii (assay: Synergistic antibacterial activity against Acinetobacter baumannii PR440 producing OXA-23/24/40 assessed as meropenem MIC at 4 ug/ml by broth microdilution method). Settings: dose 4 µg/ml.
Assay type: functional

SMILES | MIC
O=C(NNC(=O)[C@@H]1CC[C@@H]2CN1C(=O)N2OS(=O)(=O)O)[C@@H]1CCCNC1 [ZIDEBACTAM] | > 16 µg/mL

The molecules below were run on Klebsiella pneumoniae (assay: Synergistic antibacterial activity against Klebsiella pneumoniae 440/1360 producing KPC-2 assessed as meropenem MIC at 8 ug/ml by broth microdilution method). Settings: dose 8 µg/ml.
Assay type: functional
Summary of the method: as §1

SMILES | MIC
O=C(NNC(=O)[C@@H]1CC[C@@H]2CN1C(=O)N2OS(=O)(=O)O)[C@@H]1CCCNC1 [ZIDEBACTAM] | ≤ 0.12 µg/mL

The molecules below were run on Pseudomonas aeruginosa (assay: Synergistic antibacterial activity against Pseudomonas aeruginosa 795 assessed as cefepime MIC at 8 ug/ml by broth microdilution method). Settings: dose 8 µg/ml.
Assay type: functional

SMILES | MIC
O=C(NNC(=O)[C@@H]1CC[C@@H]2CN1C(=O)N2OS(=O)(=O)O)[C@@H]1CCCNC1 [ZIDEBACTAM] | 16 µg/mL

Each molecule was assayed on Klebsiella pneumoniae (assay: Synergistic antibacterial activity against Klebsiella pneumoniae 935/1884 producing KPC-3 assessed as cefepime MIC at 8 ug/ml by broth microdilution method). Settings: dose 8 µg/ml.
Assay type: functional

SMILES | MIC
O=C(NNC(=O)[C@@H]1CC[C@@H]2CN1C(=O)N2OS(=O)(=O)O)[C@@H]1CCCNC1 [ZIDEBACTAM] | ≤ 0.12 µg/mL

What follows are molecules tested on Klebsiella pneumoniae (assay: Synergistic antibacterial activity against Klebsiella pneumoniae 1108/1989 producing KPC-3 assessed as meropenem MIC at 8 ug/ml by broth microdilution method). Settings: dose 8 µg/ml.
Assay type: functional
Summary of the method: as §1

SMILES | MIC
O=C(NNC(=O)[C@@H]1CC[C@@H]2CN1C(=O)N2OS(=O)(=O)O)[C@@H]1CCCNC1 [ZIDEBACTAM] | ≤ 0.12 µg/mL

Each molecule was assayed on Pseudomonas aeruginosa (assay: Antibacterial activity against Pseudomonas aeruginosa 839 by broth microdilution method). Settings: not given.
Assay type: functional

SMILES | MIC
O=C(NNC(=O)[C@@H]1CC[C@@H]2CN1C(=O)N2OS(=O)(=O)O)[C@@H]1CCCNC1 [ZIDEBACTAM] | 8 µg/mL (≈ 20.4 µM)

What follows are molecules tested on Acinetobacter baumannii (assay: Synergistic antibacterial activity against ADC deleted Acinetobacter baumannii transfected with pWH1266 OXA-23 assessed as meropenem MIC at 4 ug/ml by broth microdilution method). Settings: dose 4 µg/ml.
Assay type: functional

SMILES | MIC
O=C(NNC(=O)[C@@H]1CC[C@@H]2CN1C(=O)N2OS(=O)(=O)O)[C@@H]1CCCNC1 [ZIDEBACTAM] | > 16 µg/mL

These molecules were tested on Escherichia coli (assay: Synergistic antibacterial activity against Escherichia coli DH10B transfected with pBC SK (-) PDC-3 assessed as meropenem MIC at 4 ug/ml by broth microdilution method). Settings: dose 4 µg/ml.
Assay type: functional
Summary of the method: as §1

SMILES | MIC
O=C(NNC(=O)[C@@H]1CC[C@@H]2CN1C(=O)N2OS(=O)(=O)O)[C@@H]1CCCNC1 [ZIDEBACTAM] | ≤ 0.12 µg/mL

Each molecule was assayed on Acinetobacter baumannii (assay: Synergistic antibacterial activity against Acinetobacter baumannii PR476 producing OXA-24/40 assessed as meropenem MIC at 4 ug/ml by broth microdilution method). Settings: dose 4 µg/ml.
Assay type: functional

SMILES | MIC
O=C(NNC(=O)[C@@H]1CC[C@@H]2CN1C(=O)N2OS(=O)(=O)O)[C@@H]1CCCNC1 [ZIDEBACTAM] | 0.25 µg/mL

Each molecule was assayed on Klebsiella pneumoniae (assay: Antibacterial activity against Klebsiella pneumoniae jefferson 1773 producing OXA-181 by broth microdilution method). Settings: not given.
Assay type: functional

SMILES | MIC
O=C(NNC(=O)[C@@H]1CC[C@@H]2CN1C(=O)N2OS(=O)(=O)O)[C@@H]1CCCNC1 [ZIDEBACTAM] | > 16 µg/mL

These molecules were tested on Pseudomonas aeruginosa (assay: Synergistic antibacterial activity against Pseudomonas aeruginosa CL232 assessed as cefepime MIC at 4 ug/ml by broth microdilution method). Settings: dose 4 µg/ml.
Assay type: functional

SMILES | MIC
O=C(NNC(=O)[C@@H]1CC[C@@H]2CN1C(=O)N2OS(=O)(=O)O)[C@@H]1CCCNC1 [ZIDEBACTAM] | 16 µg/mL

What follows are molecules tested on Bacteria (assay: Inhibition of bacteria PDC-3 assessed as second order rate constant K2/K using nitrocefin as substrate). Settings: not given.

SMILES | K
O=C(NNC(=O)[C@@H]1CC[C@@H]2CN1C(=O)N2OS(=O)(=O)O)[C@@H]1CCCNC1 [ZIDEBACTAM] | 4.8 10^5/M/s

The molecules below were run on Acinetobacter baumannii (assay: Synergistic antibacterial activity against Acinetobacter baumannii PR474 producing OXA-23/24/40 assessed as meropenem MIC at 8 ug/ml by broth microdilution method). Settings: dose 8 µg/ml.
Assay type: functional

SMILES | MIC
O=C(NNC(=O)[C@@H]1CC[C@@H]2CN1C(=O)N2OS(=O)(=O)O)[C@@H]1CCCNC1 [ZIDEBACTAM] | > 16 µg/mL

The molecules below were run on Klebsiella pneumoniae (assay: Synergistic antibacterial activity against Klebsiella pneumoniae 776/1742 producing KPC-2 assessed as meropenem MIC at 4 ug/ml by broth microdilution method). Settings: dose 4 µg/ml.
Assay type: functional

SMILES | MIC
O=C(NNC(=O)[C@@H]1CC[C@@H]2CN1C(=O)N2OS(=O)(=O)O)[C@@H]1CCCNC1 [ZIDEBACTAM] | ≤ 0.12 µg/mL

Each molecule was assayed on Pseudomonas aeruginosa (assay: Synergistic antibacterial activity against Pseudomonas aeruginosa 839 assessed as meropenem MIC at 8 ug/ml by broth microdilution method). Settings: dose 8 µg/ml.
Assay type: functional

SMILES | MIC
O=C(NNC(=O)[C@@H]1CC[C@@H]2CN1C(=O)N2OS(=O)(=O)O)[C@@H]1CCCNC1 [ZIDEBACTAM] | ≤ 0.12 µg/mL
